Where only a bound is given, the exact number is not on record here.

Assay [1] addresses Calcium/calmodulin-dependent protein kinase kinase 2 (Homo sapiens) (UniProt Q96RR4). Briefly: Inhibition of CAMKKb at 1 uM relative to control.
Assay [2] addresses Aurora kinase B (Homo sapiens) (UniProt Q96GD4). Briefly: Inhibition of Aurora B at 1 uM relative to control.
Assay [3] is described as follows: Growth inhibition of human WM266.4 cells expressing BRAF V600E mutant after 5 days by SRB assay. The class given is functional. The settings on record: WM 266-4, 120 h. In a few lines:
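WM266.4 human melanoma cells, which are driven by mutant BRAF, were assayed for proliferation by sulforhodamine B (SRB) staining; the value is a GI50.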
For orientation: In SRB staining, fixed cells bind dye roughly in proportion to their protein.

In assay [4] the target is SRSF protein kinase 1 (Homo sapiens) (UniProt Q96SB4). Kind of assay: Inhibition of SRPK1 at 1 uM relative to control.
Assay [5] deals with Serine/threonine-protein kinase pim-1 (Homo sapiens) (UniProt P11309). Kind of assay: Inhibition of PIM1 at 1 uM relative to control.
Assay [6] concerns the target Ribosomal protein S6 kinase alpha-5 (Homo sapiens) (UniProt O75582). Kind of assay: Inhibition of MSK1 at 1 uM relative to control.
For assay [7], the target named is Maternal embryonic leucine zipper kinase (Homo sapiens) (UniProt Q14680). Kind of assay: Inhibition of MELK at 1 uM relative to control.
Assay [8] has as its target T1, Serine/threonine-protein kinase D1 (Homo sapiens) (UniProt Q15139).
T1 sequence (whole entry): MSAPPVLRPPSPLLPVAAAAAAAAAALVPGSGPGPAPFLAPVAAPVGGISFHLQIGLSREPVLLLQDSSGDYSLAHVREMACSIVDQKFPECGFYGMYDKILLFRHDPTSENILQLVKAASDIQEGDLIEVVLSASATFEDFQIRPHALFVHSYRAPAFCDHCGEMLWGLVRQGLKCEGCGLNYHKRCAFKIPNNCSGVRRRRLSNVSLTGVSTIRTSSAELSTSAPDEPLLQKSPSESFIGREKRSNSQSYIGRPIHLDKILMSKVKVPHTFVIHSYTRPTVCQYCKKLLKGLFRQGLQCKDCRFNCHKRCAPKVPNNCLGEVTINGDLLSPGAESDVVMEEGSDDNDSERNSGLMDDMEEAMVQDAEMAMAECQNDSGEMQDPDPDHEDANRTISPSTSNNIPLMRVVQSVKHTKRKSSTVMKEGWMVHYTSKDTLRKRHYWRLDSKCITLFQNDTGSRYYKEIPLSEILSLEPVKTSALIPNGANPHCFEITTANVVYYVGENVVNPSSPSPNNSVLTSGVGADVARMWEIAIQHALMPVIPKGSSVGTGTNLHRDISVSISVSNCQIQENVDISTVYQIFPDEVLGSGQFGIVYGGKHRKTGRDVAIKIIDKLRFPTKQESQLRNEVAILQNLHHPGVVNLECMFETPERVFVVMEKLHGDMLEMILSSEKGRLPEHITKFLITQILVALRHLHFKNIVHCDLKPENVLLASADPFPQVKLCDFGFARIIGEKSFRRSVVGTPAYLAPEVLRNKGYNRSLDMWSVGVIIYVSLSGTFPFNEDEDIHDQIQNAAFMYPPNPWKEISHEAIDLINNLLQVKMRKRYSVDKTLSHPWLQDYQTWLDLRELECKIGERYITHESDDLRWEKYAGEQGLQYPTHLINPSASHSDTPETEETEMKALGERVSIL
Briefly: Inhibition of PKD1 at 1 uM relative to control.

Assay [9] addresses Serine/threonine-protein kinase PAK 5 (Homo sapiens) (UniProt Q9P286). Briefly: Inhibition of PAK5 at 1 uM relative to control.
In assay [10] the target is Tyrosine-protein kinase Lck (Homo sapiens) (UniProt P06239). Kind of assay: Inhibition of Lck at 1 uM relative to control.
The target in assay [11] is Rho-associated protein kinase 2 (Homo sapiens) (UniProt O75116). Briefly: Inhibition of ROCK2 at 1 uM relative to control.
The target in assay [12] is Mitogen-activated protein kinase 10 (Homo sapiens) (UniProt P53779). Kind of assay: Inhibition of JNK3 at 1 uM relative to control.

Chain of Aurora kinase B (Homo sapiens) (Q96GD4 whole entry): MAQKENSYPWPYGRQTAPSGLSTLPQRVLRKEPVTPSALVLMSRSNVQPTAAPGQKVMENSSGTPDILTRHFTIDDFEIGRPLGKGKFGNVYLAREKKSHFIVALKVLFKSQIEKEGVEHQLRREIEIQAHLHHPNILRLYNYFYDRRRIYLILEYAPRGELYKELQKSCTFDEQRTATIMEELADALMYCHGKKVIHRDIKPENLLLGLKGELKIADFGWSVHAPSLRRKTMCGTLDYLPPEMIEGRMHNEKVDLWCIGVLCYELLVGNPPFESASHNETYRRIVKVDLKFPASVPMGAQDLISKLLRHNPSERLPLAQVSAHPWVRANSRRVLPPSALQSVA
Chain of Ribosomal protein S6 kinase alpha-5 (Homo sapiens) (O75582 whole entry, looked up): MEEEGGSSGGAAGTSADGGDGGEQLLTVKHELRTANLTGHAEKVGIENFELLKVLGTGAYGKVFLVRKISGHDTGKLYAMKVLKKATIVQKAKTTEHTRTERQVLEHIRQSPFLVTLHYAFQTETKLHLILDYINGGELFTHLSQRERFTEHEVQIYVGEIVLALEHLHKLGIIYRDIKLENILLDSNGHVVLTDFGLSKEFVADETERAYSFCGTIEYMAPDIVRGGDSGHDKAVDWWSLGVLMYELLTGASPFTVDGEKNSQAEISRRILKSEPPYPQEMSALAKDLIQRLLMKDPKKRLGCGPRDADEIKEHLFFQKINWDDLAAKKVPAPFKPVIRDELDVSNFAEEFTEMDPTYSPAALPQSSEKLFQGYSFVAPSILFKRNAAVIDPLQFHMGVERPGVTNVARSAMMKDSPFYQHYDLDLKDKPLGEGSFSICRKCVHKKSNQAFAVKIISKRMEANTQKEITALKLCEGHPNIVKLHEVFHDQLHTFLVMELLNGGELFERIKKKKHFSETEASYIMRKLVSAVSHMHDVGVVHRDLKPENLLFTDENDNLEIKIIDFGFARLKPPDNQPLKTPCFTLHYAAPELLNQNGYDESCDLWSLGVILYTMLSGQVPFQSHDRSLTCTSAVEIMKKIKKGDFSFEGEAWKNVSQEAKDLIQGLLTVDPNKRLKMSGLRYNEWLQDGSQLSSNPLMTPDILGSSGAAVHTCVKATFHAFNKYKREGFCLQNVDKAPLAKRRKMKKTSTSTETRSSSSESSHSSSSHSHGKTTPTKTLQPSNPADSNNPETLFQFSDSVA
Chain of Serine/threonine-protein kinase pim-1 (Homo sapiens) (P11309 whole entry, looked up): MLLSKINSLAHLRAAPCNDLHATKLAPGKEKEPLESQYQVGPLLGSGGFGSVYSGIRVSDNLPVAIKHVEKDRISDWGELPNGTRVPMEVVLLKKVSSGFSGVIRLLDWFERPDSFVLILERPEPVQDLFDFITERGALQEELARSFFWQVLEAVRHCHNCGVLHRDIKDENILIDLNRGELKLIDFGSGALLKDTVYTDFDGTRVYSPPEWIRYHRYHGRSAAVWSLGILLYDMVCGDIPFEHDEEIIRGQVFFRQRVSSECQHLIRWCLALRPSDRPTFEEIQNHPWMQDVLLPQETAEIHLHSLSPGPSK
Chain of SRSF protein kinase 1 (Homo sapiens) (Q96SB4 whole entry): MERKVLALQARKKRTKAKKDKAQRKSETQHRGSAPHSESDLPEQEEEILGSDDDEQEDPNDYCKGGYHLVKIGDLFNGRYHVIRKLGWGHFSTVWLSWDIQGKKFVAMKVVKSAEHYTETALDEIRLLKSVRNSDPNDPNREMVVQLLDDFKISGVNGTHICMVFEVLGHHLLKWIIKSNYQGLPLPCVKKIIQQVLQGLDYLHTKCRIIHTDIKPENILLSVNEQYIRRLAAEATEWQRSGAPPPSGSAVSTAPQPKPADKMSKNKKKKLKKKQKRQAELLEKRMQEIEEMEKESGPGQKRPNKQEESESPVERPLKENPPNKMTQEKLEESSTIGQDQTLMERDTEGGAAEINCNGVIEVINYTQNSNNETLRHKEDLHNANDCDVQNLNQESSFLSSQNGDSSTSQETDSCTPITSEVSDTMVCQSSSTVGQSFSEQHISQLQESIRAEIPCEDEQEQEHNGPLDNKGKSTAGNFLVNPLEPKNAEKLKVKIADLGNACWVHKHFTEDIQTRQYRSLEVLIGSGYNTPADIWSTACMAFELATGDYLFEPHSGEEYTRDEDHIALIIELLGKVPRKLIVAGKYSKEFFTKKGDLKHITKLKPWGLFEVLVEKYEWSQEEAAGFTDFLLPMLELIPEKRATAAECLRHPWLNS
Chain of Maternal embryonic leucine zipper kinase (Homo sapiens) (Q14680 whole entry, looked up): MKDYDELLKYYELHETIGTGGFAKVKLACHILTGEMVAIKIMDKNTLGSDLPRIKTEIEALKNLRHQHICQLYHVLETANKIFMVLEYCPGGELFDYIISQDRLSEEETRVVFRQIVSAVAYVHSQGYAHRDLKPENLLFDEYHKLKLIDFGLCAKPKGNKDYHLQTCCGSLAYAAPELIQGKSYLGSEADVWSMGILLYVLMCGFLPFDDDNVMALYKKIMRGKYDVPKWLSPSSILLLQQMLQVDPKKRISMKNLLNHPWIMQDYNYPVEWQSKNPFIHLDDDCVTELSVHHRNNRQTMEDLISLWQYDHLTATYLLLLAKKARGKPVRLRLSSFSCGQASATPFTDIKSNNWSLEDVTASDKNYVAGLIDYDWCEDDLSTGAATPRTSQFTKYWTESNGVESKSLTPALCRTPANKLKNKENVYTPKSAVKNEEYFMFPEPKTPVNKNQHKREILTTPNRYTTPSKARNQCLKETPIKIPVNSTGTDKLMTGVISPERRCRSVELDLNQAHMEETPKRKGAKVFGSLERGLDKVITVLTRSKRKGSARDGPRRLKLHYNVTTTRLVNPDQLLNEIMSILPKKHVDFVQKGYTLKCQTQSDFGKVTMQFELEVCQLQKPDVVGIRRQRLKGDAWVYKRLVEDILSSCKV
Chain of Serine/threonine-protein kinase PAK 5 (Homo sapiens) (Q9P286 whole entry, looked up): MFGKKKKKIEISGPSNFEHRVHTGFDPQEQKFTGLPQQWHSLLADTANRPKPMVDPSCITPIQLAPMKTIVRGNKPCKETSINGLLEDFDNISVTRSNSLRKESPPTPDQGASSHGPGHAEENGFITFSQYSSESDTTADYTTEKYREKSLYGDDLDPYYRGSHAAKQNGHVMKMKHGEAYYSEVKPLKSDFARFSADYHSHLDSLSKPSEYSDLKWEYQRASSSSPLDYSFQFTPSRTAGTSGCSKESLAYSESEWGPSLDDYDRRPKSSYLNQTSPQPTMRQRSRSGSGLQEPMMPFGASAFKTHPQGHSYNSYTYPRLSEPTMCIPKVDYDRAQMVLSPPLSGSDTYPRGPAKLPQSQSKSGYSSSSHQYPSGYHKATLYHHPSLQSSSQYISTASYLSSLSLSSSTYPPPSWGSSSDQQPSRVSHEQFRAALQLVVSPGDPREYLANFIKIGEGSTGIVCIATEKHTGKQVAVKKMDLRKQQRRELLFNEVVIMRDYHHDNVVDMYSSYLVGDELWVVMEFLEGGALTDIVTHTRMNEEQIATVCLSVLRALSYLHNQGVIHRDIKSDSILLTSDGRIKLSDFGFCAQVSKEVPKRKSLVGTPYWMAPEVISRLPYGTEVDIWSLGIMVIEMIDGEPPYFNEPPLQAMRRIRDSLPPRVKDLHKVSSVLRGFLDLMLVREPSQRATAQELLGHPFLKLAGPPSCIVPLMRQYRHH
Chain of Calcium/calmodulin-dependent protein kinase kinase 2 (Homo sapiens) (Q96RR4 2-588 limits assumed): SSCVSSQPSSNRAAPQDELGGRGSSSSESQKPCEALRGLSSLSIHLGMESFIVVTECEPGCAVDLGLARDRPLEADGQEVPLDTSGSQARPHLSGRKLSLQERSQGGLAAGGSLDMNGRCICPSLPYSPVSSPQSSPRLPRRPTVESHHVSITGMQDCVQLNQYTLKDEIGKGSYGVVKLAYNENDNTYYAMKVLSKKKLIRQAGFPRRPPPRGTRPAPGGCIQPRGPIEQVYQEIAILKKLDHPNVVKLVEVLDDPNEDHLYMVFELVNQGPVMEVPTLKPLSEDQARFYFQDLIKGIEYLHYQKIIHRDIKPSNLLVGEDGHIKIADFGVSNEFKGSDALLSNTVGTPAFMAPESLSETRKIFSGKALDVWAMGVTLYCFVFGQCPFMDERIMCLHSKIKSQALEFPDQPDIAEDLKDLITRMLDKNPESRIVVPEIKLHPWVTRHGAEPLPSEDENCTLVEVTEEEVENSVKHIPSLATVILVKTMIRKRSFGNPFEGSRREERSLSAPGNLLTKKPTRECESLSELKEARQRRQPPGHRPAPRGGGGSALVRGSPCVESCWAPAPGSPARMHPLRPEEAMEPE
Chain of Tyrosine-protein kinase Lck (Homo sapiens) (P06239 2-509 limits assumed): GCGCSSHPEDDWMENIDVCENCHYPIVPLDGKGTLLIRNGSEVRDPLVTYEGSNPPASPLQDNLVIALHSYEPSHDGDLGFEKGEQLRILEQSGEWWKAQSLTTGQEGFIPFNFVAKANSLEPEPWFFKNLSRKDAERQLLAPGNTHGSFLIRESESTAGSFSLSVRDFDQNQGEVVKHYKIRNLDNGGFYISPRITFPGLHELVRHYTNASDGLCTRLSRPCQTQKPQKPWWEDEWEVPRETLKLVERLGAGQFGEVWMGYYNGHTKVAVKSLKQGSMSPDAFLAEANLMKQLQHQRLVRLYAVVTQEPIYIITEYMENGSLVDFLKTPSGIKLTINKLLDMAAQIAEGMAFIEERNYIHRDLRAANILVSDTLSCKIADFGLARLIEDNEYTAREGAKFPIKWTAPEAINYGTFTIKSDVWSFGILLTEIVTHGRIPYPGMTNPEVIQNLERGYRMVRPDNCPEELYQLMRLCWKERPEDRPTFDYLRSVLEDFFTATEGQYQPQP

In the case of `CSc1cc(Oc2ccnc3[nH]c(=O)[nH]c23)ccc1NC(=O)Nc1cccc(C(F)(F)F)c1`, the residual activity in [1] was 50%; in [2], less than 25%; in [4] it was 75%; in assay [5], 100%; in assay [6], 100%; in assay [7], 100%. The residual activity is 75% in [8]; 75% in assay [9]; less than 25% in assay [10]; 75% in assay [11]; 100% in [12]. Also, in [3], it took 1060 nM to inhibit growth by half (GI50).
As for `O=C(Nc1cc(C(F)(F)F)ccc1F)Nc1ccc(Oc2ccnc3[nH]c(=O)[nH]c23)c2ccccc12`, the residual activity in assay [1] was 100%; in assay [2] it was less than 25%; in assay [4], 75%; in assay [5], 75%; in [6], 75%; in assay [7] it was 100%. For the same molecule, the residual activity in assay [8] is 75%; in [9], 100%; in assay [10], less than 25%; in assay [11], 75%; in assay [12], 100%. Besides, the GI50 (usually the concentration giving 50% growth inhibition) in [3] was determined as 290 nM.
For `CC(C)(C)c1cccc(NC(=O)Nc2ccc(Oc3ccnc4[nH]c(=O)[nH]c34)c3ccccc23)c1`, the residual activity is 75% in assay [1]; 50% in [2]; 75% in [4]; 75% in [5]; 75% in assay [6]; 75% in assay [7]. Further, the residual activity in assay [8] is 75%; in assay [9], 75%; in assay [10], less than 25%; in [11], 75%; in assay [12], 75%. This molecule also gave a GI50 in assay [3] of 3900 nM.

The values are drawn from ChEMBL document CHEMBL1136991, “Novel potent BRAF inhibitors: toward 1 nM compounds through optimization of the central phenyl ring” (J Med Chem, 2009).
